# Results taken from the RNAGym collection of RNA variant scans (doi:10.1126/science.aae0568).
# Fewer inactive variants are shown than the library holds.
# B1: tRNA (parent)
# chain: GUUCCGUUGGCGUAAUGGUAACGCGUCUCCCUCCUAAGGAGAAGACUGCGGGUUCGAGUCCCGUACGGAACG
# Variants of: B1
# Assay: yeast fitness relative to wild type (ratio to wild type); higher = fitter; tRNA-Arg(CCU), competitive growth, 37 C, YPD
# Summary of the method: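 Gene amplicons from the start population and from each of six end populations were read by 100-nucleotide paired-end sequencing. Those end populations came from pooled Saccharomyces cerevisiae strains carrying tRNA-Arg(CCU) gene variants at the native locus, competed in YPD at 37°C for 24 hours. Fitness relative to wild type was worked out from changes in genotype frequencies. Genotypes needed ≥ 100 starting reads, and estimates < 0.5 were set to 0.5.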
row,Variant,yeast fitness
1,C5U G56C C60A,0.641
2,G6A C22U C31G,≤ 0.5
3,G6A A14C A37U,0.689
4,C5U G6C A21U U35C G39A,≤ 0.5
5,G6A C11G C22G C49A G51A,≤ 0.5
6,C5U G12C U13A,≤ 0.5
7,G6A C11A A43G G58A A65C C66U,≤ 0.5
8,G6A A36C,0.53
9,C5U G12C A42G C55A C62A,≤ 0.5
10,C5U U7C U13G A36C C46U,0.757
11,G6A C34U,0.65
12,G6A A15C G39A A65G,≤ 0.5
13,C5U U28A G41A C62U,≤ 0.5
14,C5U U47C,0.96
15,G6A C11A C49G,≤ 0.5
16,C5U U7C U26A,0.677
17,C5U C31A,0.688
18,C5U C31U,1.03
19,G6A C27U A57U,0.544
20,C5U U32C U35C C49G,≤ 0.5
21,C5U C30G C61A,≤ 0.5
22,C5U U32A C66U,0.578
23,G6A C22G A45C G52C A57U A69C,≤ 0.5
24,G6A A43G A65U,0.604

row,Variant,yeast fitness
1,C5U U35A A45C,0.602
2,C5U U19C C24A U28A C46G C62U A70U,≤ 0.5
3,G6A A14U G52A G63C,≤ 0.5
4,G6A A15G C22A,≤ 0.5
5,G6A A14G A42G,0.549
6,G6A A37G C60G A70U,≤ 0.5
7,C5U U13C C24G U26C A37G U54G C61G,0.575
8,G6A C33G C55G C61G,≤ 0.5
9,C5U C34A,0.631
10,C5U C55G C66U A69U,≤ 0.5
11,C5U G25A A45G G50C A69C,≤ 0.5
12,C5U U7C C31A G39A,≤ 0.5
13,G6A C29A C55U,0.514
14,C5U C24G A43C A45U G52A,≤ 0.5
15,G6A G9A C22U C30G,≤ 0.5
16,G6A A21C U28A C62U,≤ 0.5
17,C5U G10C C30G C34U A42C,≤ 0.5
18,G6A A57U G58A A65U,≤ 0.5
19,C5U C33G G56C A69U,≤ 0.5
20,G6A A14G G23A C24G G44A,≤ 0.5
21,G6A C27U A45C U59C C62U,≤ 0.5
22,C5U G23C U26C U32A A42U A65C,≤ 0.5
23,C5U U19A A21G A43C G51C,≤ 0.5
24,G6A C29U C31U C33G U35C,≤ 0.5

row,Variant,yeast fitness
1,G6A A43G,0.801
2,C5U U13A A43C C46G,0.627
3,G6A G9A A36C A37U G51A C62G,≤ 0.5
4,G6A C31G A40U,0.688
5,C5U U13G C33A A37C A70G,≤ 0.5
6,G6A A20C G39C C60G C61G,≤ 0.5
7,G6A A36C A37G G52A,≤ 0.5
8,C5U C27G C46U,0.753
9,G6A C11G A21G C27G C29U U35G,≤ 0.5
10,G6A A20C A57C,≤ 0.5
11,G6A A20C U28A C31A C33U A37C G50A A65U,≤ 0.5
12,C5U C24G C62G G68C,≤ 0.5
13,G6A C24U C29G C49A,0.575
14,C5U G25C A36C A40U,≤ 0.5
15,C5U U7C A40C C66U,≤ 0.5
16,C5U C27U A45U C60G,≤ 0.5
17,C5U U13G C61U,0.726
18,C5U G6A C66U,0.975
19,C5U G6A A65U C66U A70G,≤ 0.5
20,C5U G9A A37C C60U G67A,≤ 0.5
21,C5U C24U G41C A70C,≤ 0.5
22,G6A C24G U35A C46U G51C C55U A65C,≤ 0.5
23,C5U C24A U26C A40G G56A,≤ 0.5
24,C5U U19C C24A U28A,≤ 0.5

row,Variant,yeast fitness
1,C5U U28A C30G,≤ 0.5
2,C5U G10A A14C,0.6
3,G6A A20C C29A G44C,≤ 0.5
4,G6A C60A,0.515
5,C5U U13G C33A A37C,0.555
6,C5U C61A,0.612
7,G6A A14U C34A A70G,≤ 0.5
8,C5U U16A C24U C66G,≤ 0.5
9,G6A A45C G58A,0.519
10,C5U C46U G50C C61U,≤ 0.5
11,C5U G18C C49U U54G,≤ 0.5
12,C5U U28A A65U,0.553
13,C5U C29A C31A U54A,≤ 0.5
14,C5U U7G G9A C31G A36G,≤ 0.5
15,C5U U26G,0.969
16,C5U U26A,0.915
17,C5U C24A G39C A70C,≤ 0.5
18,G6A C24U,0.733
19,C5U C24A U32C,0.565
20,C5U U7C C46U,0.728
21,C5U U13C U35G C49U,0.608
22,G6A C30G G67C A69G,≤ 0.5
23,G6A A45C,0.738
24,C5U U13G C30U,0.663

row,Variant,yeast fitness
1,G6A C24U C31A A43C U53C,≤ 0.5
2,C5U C22U C30G C55U,≤ 0.5
3,C5U U19C A21U A37C C61A A65C,≤ 0.5
4,C5U C27G C33G A42C U64A,≤ 0.5
5,C5U C46A C55G C66U A69U,≤ 0.5
6,G6A C27U,0.785
7,G6A C11A U53C,≤ 0.5
8,G6A C31U U32C G67C,0.593
9,G6A C11A U26A G52A,≤ 0.5
10,C5U C24U A36G,0.791
11,G6A A15C U16C,≤ 0.5
12,G6A A20G A36G C49G C55U,≤ 0.5
13,G6A C24U C66U,0.647
14,C5U G23A U54C,≤ 0.5
15,G6A C24U C49A,≤ 0.5
16,C5U C22U A37C C55A A69U,≤ 0.5
17,C5U U8C A20G C30A C61A,0.649
18,C5U C34A A57G,≤ 0.5
19,C5U U13C U19A A21U C24A,0.511
20,C5U U16G C34A U53C C60U,≤ 0.5
21,C5U G9A G39A G48A A57U,≤ 0.5
22,C5U G44C A69U,0.815
23,G6A C31U C55U,0.571
24,C5U U47A G68C,0.534

row,Variant,yeast fitness
1,G6A A14U A20C U28C C46U G58A,≤ 0.5
2,C5U U7A U35A A36U A45U C60G,≤ 0.5
3,G6A C11A A14C U19C U32A A42C U54C C61U G68C,≤ 0.5
4,C5U U28C A45C,0.672
5,C5U C55A,0.668
6,C5U C30G C55G,≤ 0.5
7,C5U U7G C24U C34G A37C A42U C66U,≤ 0.5
8,C5U C66G,0.779
9,C5U C66A,0.729
10,C5U U7C A40U U59A A65U G68A,0.649
11,G6A A15C A20U A36U G39A,≤ 0.5
12,C5U G51C,0.691
13,C5U C27U G58A C60G,≤ 0.5
14,C5U G9A U54C C61G,0.673
15,C5U G68C A69U,≤ 0.5
16,C5U G17C C24G G38C G51C U59G,≤ 0.5
17,G6A C34A A40U U64A,≤ 0.5
18,G6A A21G C24G A37U,≤ 0.5
19,C5U G23A A69U,≤ 0.5
20,C5U U13C C22G C29A A45U,≤ 0.5
21,G6A C22A C29U,≤ 0.5
22,G6A C29U G50C U53C A57U C61G,≤ 0.5
23,C5U G17C C24G G38C,0.609
24,G6A A14G U35C A36G A45U,≤ 0.5

row,Variant,yeast fitness
1,C5U U16G A20C A21G C30U,≤ 0.5
2,C5U G25A C49U,0.802
3,C5U C31G C33U,0.522
4,G6A A36U G41A C60G,≤ 0.5
5,C5U G18A A37C C61U,≤ 0.5
6,C5U U28G C61G,0.58
7,C5U U8C G41C A69U,≤ 0.5
8,C5U G44C G68U,0.663
9,C5U C33G,0.777
10,C5U C33A,0.737
11,C5U G18A C30A G58A,≤ 0.5
12,C5U C27A C61U,0.589
13,C5U C29A G39C G50A G63A A69C,≤ 0.5
14,G6A C22G A40C G41C G68C,≤ 0.5
15,G6A A20G C30G U35A G50A A65C,0.517
16,C5U C29A G39C G63A U64C A69C,≤ 0.5
17,G6A C11G A21G C27G C29U U35G A70C,≤ 0.5
18,G6A C46G G51A,0.637
19,G6A A14U C61U,≤ 0.5
20,G6A A36U C66U,0.536
21,G6A C30U A65C A69G A70U,≤ 0.5
22,C5U C22U C33U G67A,≤ 0.5
23,C5U C34U C55G,≤ 0.5
